Measured values reported in ChEMBL document CHEMBL1255258, “Aminoglycosides affect intracellular Salmonella enterica serovars typhimurium and virchow” (Antimicrob Agents Chemother, 2008).
≈ marks a conversion by molar mass, not a printed value. Calls of active or inactive are those of the source. The calls are words filed in the database; no cut-off is given here.

Tests used:
Salmonella typhimurium [1] = experiment: Antibacterial activity against Salmonella enterica serovars Typhimurium ATCC 14028 infected in mouse J774A.1 cells at 50 ug/ml after 1hr; format: functional, organism-based; settings: Salmonella enterica subsp. enterica serovar Typhimurium
How it was run: (§1)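 J774 macrophages were seeded overnight at 37°C in 5% CO2, then switched to antibiotic-free RPMI. They were infected at 100:1 with Salmonella grown in RPMI to OD600 about 1. Extracellular bacteria were removed with 5 μg ml−1 polymyxin B for 10 min. Aminoglycoside was given for 1 h. Cells were lysed in 1% Triton X-100 buffer, and 1:10 serial dilutions were plated on LB agar.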

[2] = (§2) Antibacterial activity against Salmonella enterica serovars virchow isolate 101591 at pH 7.0 by broth dilution method; format: functional, Salmonella enterica subsp. enterica serovar Virchow
How it was run: (§3)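 Broth dilution MIC. Overnight cultures were diluted 1:100 in LB broth buffered with phosphate to pH 7 or 5.7, giving a final inoculum of ~10^6 CFU ml−1. Antibiotic range was 0 to 500 μg ml−1. Absorbance at 600 nm was read after 24 h at 37°C with shaking; mean of three experiments.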

Salmonella typhimurium [3] = experiment: Antibacterial activity against Salmonella enterica serovars Typhimurium ATCC 14028 at pH 5.7 by bioluminescence assay; format: functional, organism-based, Salmonella enterica subsp. enterica serovar Typhimurium
How it was run: (§4)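 Overnight cultures carrying the pChν1 lux plasmid were diluted 1:100 in LB broth with 30 μg ml−1 chloramphenicol, adjusted to pH 7 or 5.7. Final titer was ~10^6 CFU ml−1, with antibiotic at 0 to 500 μg ml−1. After 1 h at 30°C, homoserine-lactone (100 ng ml−1) was added to induce light. EC50 was the concentration halving light emission at 60 min; mean of three experiments.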

[4] = system: Salmonella enterica subsp. enterica serovar Virchow; experiment: Reduction in light emission by Salmonella enterica serovars virchow isolate 101591 infected in mouse J774A.1 cells after 5 mins; format: functional, cell-based
How it was run: (§5)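 Salmonella carrying pChν1 infected J774 macrophages (100:1, polymyxin B wash). Cells were held in antibiotic-free RPMI for 10 min at 37°C. Homoserine lactone 500 ng ml−1 was added, and 20 min later aminoglycoside at 15, 50, 100 or 150 μg ml−1. Luminescence was read every 5 min to 40 or 60 min, as % of untreated wells. Triplicate wells, at least three experiments.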

Salmonella typhimurium [5] = experiment: Antibacterial activity against Salmonella enterica serovars Typhimurium ATCC 14028 at pH 7.0 by broth dilution method; format: functional, Salmonella enterica subsp. enterica serovar Typhimurium
How it was run: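 Broth dilution MIC in LB broth buffered with phosphate to pH 7. Overnight culture was diluted 1:100 to about 10^6 CFU ml−1 final, with antibiotic at 0 to 500 μg ml−1. A600 was read after 24 h at 37°C with shaking.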

Salmonella typhimurium [6] = experiment: Antibacterial activity against Salmonella enterica serovars Typhimurium ATCC 14028 infected in mouse J774A.1 macrophage assessed as log reduction in viable counts at 150 ug/ml after 1hr; format: functional, organism-based; settings: Salmonella enterica subsp. enterica serovar Typhimurium; how it was run: as §1
[7] = (§6) Antibacterial activity against Salmonella enterica serovars virchow isolate 101591 at pH 5.7 by broth dilution method; format: functional, Salmonella enterica subsp. enterica serovar Virchow; how it was run: as §3
[8] = system: Salmonella enterica subsp. enterica serovar Virchow; experiment: Antibacterial activity against Salmonella enterica serovars virchow isolate 101591 infected in mouse J774A.1 cells at 50 ug/ml after 1hr; format: functional, cell-based; how it was run: as §1
[9] = Antibacterial activity against Salmonella enterica serovars virchow isolate 101591 at pH 5.7 by bioluminescence assay; format: functional, Salmonella enterica subsp. enterica serovar Virchow; how it was run: as §4
[10] = Antibacterial activity against Salmonella enterica serovars virchow isolate 101591 at pH 7.0 by bioluminescence assay; format: functional, Salmonella enterica subsp. enterica serovar Virchow; how it was run: as §4
[11] = system: Salmonella enterica subsp. enterica serovar Virchow; experiment: Antibacterial activity against Salmonella enterica serovars virchow isolate 101591 assessed as log reduction in viable counts at 150 ug/ml after 1hr; format: functional
Salmonella typhimurium [12] = experiment: Antibacterial activity against Salmonella enterica serovars Typhimurium ATCC 14028 assessed as log reduction in viable counts at 150 ug/ml after 1hr; format: functional, organism-based; settings: Salmonella enterica subsp. enterica serovar Typhimurium
[13] = system: Salmonella enterica subsp. enterica serovar Virchow; experiment: Antibacterial activity against Salmonella enterica serovars virchow isolate 101591 infected in mouse J774A.1 macrophage assessed as log reduction in viable counts at 150 ug/ml after 1hr; format: functional; how it was run: as §1
Salmonella typhimurium [14] = experiment: Antibacterial activity against Salmonella enterica serovars Typhimurium ATCC 14028 at pH 5.7 by broth dilution method; format: functional, Salmonella enterica subsp. enterica serovar Typhimurium; how it was run: as §3
Salmonella typhimurium [15] = experiment: Antibacterial activity against Salmonella enterica serovars Typhimurium ATCC 14028 at pH 7.0 by bioluminescence assay; format: functional, organism-based, Salmonella enterica subsp. enterica serovar Typhimurium; how it was run: as §4
[16] = system: Salmonella enterica subsp. enterica serovar Virchow; experiment: Reduction in light emission by Salmonella enterica serovars virchow isolate 101591 at < 50 ug/ml; format: functional
[17] = system: Salmonella enterica subsp. enterica serovar Virchow; experiment: as §2; format: functional; how it was run: as §3
[18] = system: Salmonella enterica subsp. enterica serovar Virchow; experiment: Reduction in light emission by Salmonella enterica serovars virchow isolate 101591 after 5mins; format: functional
Salmonella typhimurium [19] = experiment: Reduction in light emission by Salmonella enterica serovars Typhimurium ATCC 14028 infected in mouse J774A.1 cells at 50 ug/ml after 40 mins; format: functional, organism-based; settings: Salmonella enterica subsp. enterica serovar Typhimurium; how it was run: as §5
Salmonella typhimurium [20] = experiment: Reduction in light emission by Salmonella enterica serovars Typhimurium ATCC 14028 at > 30 ug/ml after 40 mins; format: functional, organism-based; settings: Salmonella enterica subsp. enterica serovar Typhimurium
Salmonella typhimurium [21] = experiment: Reduction in light emission by Salmonella enterica serovars Typhimurium ATCC 14028 at <= 30 ug/ml; format: functional, organism-based; settings: Salmonella enterica subsp. enterica serovar Typhimurium
Salmonella [22] = experiment: Antibacterial activity against Salmonella infected in mouse Nramp1 deficient RAW 264.7 cells assessed as log reduction in viable count at 100 ug/ml; format: functional, organism-based
Salmonella typhimurium [23] = experiment: Reduction in light emission by Salmonella enterica serovars Typhimurium ATCC 14028 infected in mouse J774A.1 cells at 15 ug/ml after 40 mins; format: functional, organism-based; parameters: scale not given: the % may be the effect or the level left; settings: Salmonella enterica subsp. enterica serovar Typhimurium; how it was run: as §5
[24] = system: Salmonella enterica subsp. enterica serovar Virchow; experiment: as §6; format: functional; how it was run: as §3
Salmonella typhimurium [25] = experiment: Reduction in light emission by Salmonella enterica serovars Typhimurium ATCC 14028 after 5 mins; format: functional, organism-based; settings: Salmonella enterica subsp. enterica serovar Typhimurium
Salmonella [26] = experiment: Antibacterial activity against Salmonella infected in mouse RAW 264.7 cells expressing Nramp1 assessed as log reduction in viable count at 100 ug/ml; format: functional, organism-based
Salmonella typhimurium [27] = experiment: Reduction in light emission by Salmonella enterica serovars Typhimurium ATCC 14028 infected in mouse J774A.1 cells at 15 ug/ml after 30 mins; format: functional, organism-based; settings: Salmonella enterica subsp. enterica serovar Typhimurium; how it was run: as §5
[28] = system: Salmonella enterica subsp. enterica serovar Virchow; experiment: Reduction in light emission by Salmonella enterica serovars virchow isolate 101591 at >= 50 ug/ml after 40 mins; format: functional
Salmonella typhimurium [29] = experiment: Reduction in light emission by Salmonella enterica serovars Typhimurium ATCC 14028 infected in mouse J774A.1 cells at 50 ug/ml after 30 mins; format: functional, organism-based; settings: Salmonella enterica subsp. enterica serovar Typhimurium; how it was run: as §5
Salmonella typhimurium [30] = experiment: Reduction in light emission by Salmonella enterica serovars Typhimurium ATCC 14028 infected in mouse Nramp deficient RAW 264.7 cells at 100 ug/ml; format: functional, organism-based; parameters: scale not given: the % may be the effect or the level left; settings: Salmonella enterica subsp. enterica serovar Typhimurium
How it was run: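 RAW 264.7 macrophages, Nramp1+ (R37) or Nramp1-null (R21), were infected with serovar Typhimurium carrying pChν1. Homoserine lactone was 500 ng ml−1. Gentamicin 100 μg ml−1 was added 0.5 to 3 h after infection. Luminescence was read every 5 min, as a ratio to untreated control in the same cell line. Triplicate, at least three trials.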

Salmonella typhimurium [31] = experiment: Reduction in light emission by Salmonella enterica serovars Typhimurium ATCC 14028 infected in mouse J774A.1 cells at 50 ug/ml within 5 mins; format: functional, organism-based; settings: Salmonella enterica subsp. enterica serovar Typhimurium; how it was run: as §5
[32] = Salmonella enterica, ATCC 14028, read-out: EC50
[33] = Salmonella enterica subsp. enterica serovar Typhimurium

Compound	Activity (Salmonella typhimurium [1])	MIC [2]	EC50 (Salmonella typhimurium [3]; [32])	Activity [4]	MIC (Salmonella typhimurium [5])	Activity (Salmonella typhimurium [6])	MIC [7]	Activity [8]	EC50 [9]	EC50 [10]	Activity [11]	Activity (Salmonella typhimurium [12])	Activity [13]	MIC (Salmonella typhimurium [14])	EC50 (Salmonella typhimurium [15]; [32])	other results
NC[C@H]1O[C@H](O[C@H]2[C@H](O)[C@@H](O[C@H]3O[C@H](CO)[C@@H](O)[C@H](N)[C@H]3O)[C@H](N)C[C@@H]2N)[C@H](N)C[C@@H]1O [TOBRAMYCIN]	inactive	8 µg/mL (≈ 17.1 µM)	19 µg/mL (≈ 40.6 µM)	Active	4 µg/mL (≈ 8.56 µM)	Active	250 µg/mL (≈ 535 µM)	Active	75 µg/mL (≈ 160 µM)	2.5 µg/mL (≈ 5.35 µM)	Active	Active	Active	125 µg/mL (≈ 267 µM)	1 µg/mL (≈ 2.14 µM)	–
GENTAMICIN [listing 1 of 2 here]	inactive	–	–	–	–	Active	–	Active	–	–	Active	Active	Active	–	–	Activity [16]: inactive; MIC [17]: 8 µg/mL; MIC (Salmonella typhimurium [5]; [33]): 4 µg/mL; Activity [18]: Active; Activity (Salmonella typhimurium [19]): Active; Activity (Salmonella typhimurium [20]): Active; Activity (Salmonella typhimurium [21]): inactive; FC (Salmonella [22]): 1.6; Activity (Salmonella typhimurium [23]): 20%; MIC [24]: 125 µg/mL; Activity (Salmonella typhimurium [25]): Active; FC (Salmonella [26]): 0.4; Activity (Salmonella typhimurium [27]): Active; Activity [28]: Active; Activity (Salmonella typhimurium [29]): Active; Activity (Salmonella typhimurium [30]): 80%; MIC (Salmonella typhimurium [14]; [33]): 125 µg/mL; Activity (Salmonella typhimurium [31]): Active
GENTAMICIN [listing 2 of 2 here]	–	–	–	–	–	–	–	–	85 µg/mL	2 µg/mL	–	–	–	–	–	EC50 (Salmonella typhimurium [3]): 34 µg/mL; EC50 (Salmonella typhimurium [15]): 1 µg/mL
NC[C@H]1O[C@H](O[C@H]2[C@H](O)[C@@H](O[C@H]3O[C@H](CO)[C@@H](O)[C@H](N)[C@H]3O)[C@H](N)C[C@@H]2N)[C@H](O)[C@@H](O)[C@@H]1O [KANAMYCIN]	inactive	16 µg/mL (≈ 33 µM)	29 µg/mL (≈ 59.9 µM)	Active	8 µg/mL (≈ 16.5 µM)	Active	250 µg/mL (≈ 516 µM)	Active	130 µg/mL (≈ 268 µM)	6.5 µg/mL (≈ 13.4 µM)	Active	Active	Active	250 µg/mL (≈ 516 µM)	3.5 µg/mL (≈ 7.22 µM)	–
